Assay results: ChEMBL document CHEMBL1131010, “Inhibition of human neutrophil elastase. 4. Design, synthesis, X-ray crystallographic analysis, and structure-activity relationships for a series of P2-modified, orally active peptidyl pentafluoroethyl ketones” (J Med Chem, 1998)

Experiments:
Format in all cases: functional, Cricetulus griseus
[1] = system: Cricetinae gen. sp.; assay: In vivo percent inhibition of lung hemorrhage in 6-8 hamsters administration of 25 mg/kg 2 hr before intratracheal instillation of HNE (25 ug)
Procedure, shortened: (§1)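 Hamsters dosed orally at 1, 1.5, 2 or 4 h before intratracheal instillation of HNE (25 µg). Animals were killed 1 h after HNE and lungs lavaged with saline. BAL hemoglobin was read spectrophotometrically at 536-546 nm. % inhibition of hemorrhage is relative to vehicle-treated animals, given as mean ± SEM of 6-8 hamsters, with p < 0.05 as significance.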

[2] = system: Cricetinae gen. sp.; assay: In vivo percent inhibition of lung hemorrhage in 6-8 hamsters administration of 25 mg/kg 1 hr before intratracheal instillation of HNE (25 ug); procedure, shortened: as §1
[3] = system: Cricetinae gen. sp.; assay: In vivo HNE inhibitory activity of lung hemorrhage in 6-8 hamsters; parameters: concentration or dose not given beside the values; procedure, shortened: as §1
[4] = system: Cricetinae gen. sp.; assay: In vivo percent inhibition of lung hemorrhage in 6-8 hamsters after administration of 25 mg/kg 1 hr before intratracheal instillation of HNE (25 ug); procedure, shortened: as §1
[5] = system: Cricetinae gen. sp.; assay: In vivo percent inhibition of lung hemorrhage in 6-8 hamsters administration of 25 mg/kg 1 hour before intratracheal instillation of HNE (25 ug); procedure, shortened: as §1
[6] = system: Cricetinae gen. sp.; assay: In vivo percent inhibition of lung hemorrhage in 6-8 hamsters administration of 25 mg/kg 2 hours before intratracheal instillation of HNE (25 ug); procedure, shortened: as §1
[7] = system: Cricetinae gen. sp.; assay: In vivo percent inhibition of lung hemorrhage in 6-8 hamsters administration of 25 mg/kg 4 hr before intratracheal instillation of HNE (25 ug); procedure, shortened: as §1

Row | Compound | Inhibition [3] | also measured
1 | CC(C)C(NC(=O)C1CCCCN1C(=O)[C@@H](NC(=O)c1ccc(C(=O)N2CCOCC2)cc1)C(C)C)C(=O)C(F)(F)C(F)(F)F (stereo not given in full) | 54% | inhibition in vivo at 25 mg/kg [1]: 39%; inhibition in vivo at 25 mg/kg [2]: 43%
2 | CC(C)C(NC(=O)[C@H]1CCN1C(=O)[C@@H](NC(=O)c1ccc(C(=O)N2CCOCC2)cc1)C(C)C)C(=O)C(F)(F)C(F)(F)F (stereo not given in full) | 79% | inhibition in vivo at 25 mg/kg [4]: 57%
3 | CC(C)C(NC(=O)C1CC(O)CN1C(=O)[C@@H](NC(=O)c1ccc(C(=O)N2CCOCC2)cc1)C(C)C)C(=O)C(F)(F)C(F)(F)F (stereo not given in full) | 0% | 
4 | CC(C)C(NC(=O)[C@@H]1CCCN1C(=O)[C@@H](NC(=O)c1ccc(C(=O)N2CCOCC2)cc1)C(C)C)C(=O)C(F)(F)C(F)(F)F (stereo not given in full) | 74% | 
5 | CC(C)C(NC(=O)[C@@H]1CCCN1C(=O)[C@@H](NC(=O)c1ccc(C(=O)N2CCOCC2)cc1)C(C)C)C(=O)C(F)(F)C(F)(F)C(F)(F)F (stereo not given in full) | 47% | inhibition in vivo at 25 mg/kg [5]: 30%; inhibition in vivo at 25 mg/kg [6]: 25%
6 | CC(C)C(NC(=O)[C@@H]1CSCN1C(=O)[C@@H](NC(=O)c1ccc(C(=O)N2CCOCC2)cc1)C(C)C)C(=O)C(F)(F)C(F)(F)F (stereo not given in full) | 0% | 
7 | CC(C)C(NC(=O)[C@H]1CC(OCc2ccccc2)CN1C(=O)[C@@H](NC(=O)c1ccc(C(=O)N2CCOCC2)cc1)C(C)C)C(=O)C(F)(F)C(F)(F)F (stereo not given in full) | 7% | 
8 | CC(=O)OC1CC(C(=O)NC(C(=O)C(F)(F)C(F)(F)F)C(C)C)N(C(=O)[C@@H](NC(=O)c2ccc(C(=O)N3CCOCC3)cc2)C(C)C)C1 (stereo not given in full) | 0% | inhibition in vivo at 25 mg/kg [1]: 0%; inhibition in vivo at 25 mg/kg [7]: 0%
